Results taken from ChEMBL document CHEMBL1156021, “Design, synthesis, and evaluation of novel 3-amino-4-hydrazine-cyclobut-3-ene-1,2-diones as potent and selective CXCR2 chemokine receptor antagonists” (Bioorg Med Chem Lett, 2009).

Experiments:
[1] = target: T1, C-X-C chemokine receptor type 1 (Homo sapiens, UniProt P25024); experiment: Displacement of [125I]IL-8 from human CXCR1 expressed in mouse BaF3 cells by liquid scintillation counting; type: cell-based
T1 sequence (P25024 whole entry): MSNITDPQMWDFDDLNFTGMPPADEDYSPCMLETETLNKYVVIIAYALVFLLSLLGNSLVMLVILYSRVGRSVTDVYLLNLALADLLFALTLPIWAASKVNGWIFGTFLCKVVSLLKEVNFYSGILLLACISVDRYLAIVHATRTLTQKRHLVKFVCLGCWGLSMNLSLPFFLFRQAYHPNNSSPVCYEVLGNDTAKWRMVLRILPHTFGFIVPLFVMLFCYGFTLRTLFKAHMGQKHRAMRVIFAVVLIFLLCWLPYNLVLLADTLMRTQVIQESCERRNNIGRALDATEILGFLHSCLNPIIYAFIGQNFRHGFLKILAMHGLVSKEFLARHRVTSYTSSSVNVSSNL
Summary of the method: (§1)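 SPA competition binding with receptor-overexpressing membranes (CXCR2 or CXCR1, CXCR1 at twice the membrane amount) mixed with 2 mg/mL wheatgerm-agglutinin-coated SPA beads. Buffer was 25 mM HEPES, 3 mM MgCl2, pH 7.4; the membrane and bead mix was held on ice 5 min. Tracer was [125I]IL-8 from a 0.040 nM stock. Compounds were half-log serially diluted in DMSO. Plates were incubated 2 h at room temperature, protected from light, then counted by liquid scintillation.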

[2] = species on record: Homo sapiens; experiment: Selectivity ratio of Ki for human CXCR1 to Ki for human CXCR2
Summary of the method: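 Scintillation proximity binding assays on membranes over-expressing CXCR2 or CXCR1, with CXCR1 membranes at twice the CXCR2 membrane level. Membranes were premixed with 2 mg/mL wheatgerm-agglutinin SPA beads in 25 mM HEPES, 3 mM MgCl2, pH 7.4, 5 min on ice. Half-log serial DMSO dilutions were added with [125I]IL-8 (0.040 nM stock). Plates were kept 2 h at room temperature in the dark, then read by scintillation counting.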

[3] = target: T2, C-X-C chemokine receptor type 2 (Homo sapiens, UniProt P25025); experiment: Displacement of [125I]IL-8 from human CXCR2 expressed in mouse BaF3 cells by liquid scintillation counting; type: cell-based; summary of the method: as §1
T2 sequence (P25025 whole entry): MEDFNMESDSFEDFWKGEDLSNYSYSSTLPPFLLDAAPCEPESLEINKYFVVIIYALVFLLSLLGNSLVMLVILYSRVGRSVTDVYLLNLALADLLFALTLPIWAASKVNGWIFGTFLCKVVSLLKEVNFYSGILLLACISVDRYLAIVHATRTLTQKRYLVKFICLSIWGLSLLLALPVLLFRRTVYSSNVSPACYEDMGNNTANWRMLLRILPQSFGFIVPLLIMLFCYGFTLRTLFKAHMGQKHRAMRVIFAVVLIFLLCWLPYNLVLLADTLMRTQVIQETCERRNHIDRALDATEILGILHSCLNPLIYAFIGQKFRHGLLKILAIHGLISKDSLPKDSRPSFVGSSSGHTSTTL

[4] = Metabolic stability in human liver microsomes assessed as compound remaining at 1 uM after 120 mins; type: ADME, Microsome; settings: read-out: Stability
[5] = Metabolic stability in human liver microsomes assessed as half life at 1 uM; type: ADME, Microsome
[6] = Metabolic stability in rat liver microsomes assessed as half life at 1 uM; type: ADME, Microsome

Structure (SMILES)	Ki [1] [µM]	Ratio Ki [2]	Ki [3] [µM]	IC50 [3] [µM]	remaining at 2 h, 1 µM [4] [%]	half-life at 1 µM [5] [h]	half-life at 1 µM [6] [h]
CCN(Nc1c(Nc2cccc(C(=O)N(C)C)c2O)c(=O)c1=O)c1ccc(OC)cc1	6.5	40	0.18				
CCN(Nc1c(Nc2cccc(C(=O)N(C)C)c2O)c(=O)c1=O)C(=O)c1ccc(F)cc1	> 12	> 46	0.26				
CCN(Nc1c(Nc2cccc(C(=O)N(C)C)c2O)c(=O)c1=O)c1ccccc1	4.1	40	0.11		> 50	> 2	
CCN(Nc1c(Nc2cccc(C(=O)N(C)C)c2O)c(=O)c1=O)c1ccc(F)cc1	> 12	> 20	0.55				

Results, then the compound that gave them:

Ki [1] [µM]	Ratio Ki [2]	Ki [3] [µM]	IC50 [3] [µM]	remaining at 2 h, 1 µM [4] [%]	half-life at 1 µM [5] [h]	half-life at 1 µM [6] [h]	Structure (SMILES)
> 12		0.32	3.29				CCN(Nc1c(Nc2cccc(C(=O)N(C)C)c2O)c(=O)c1=O)C(C)=O
9.7	80	0.12	1.86	> 50	> 2	1.4	CCN(CC)Nc1c(Nc2cccc(C(=O)N(C)C)c2O)c(=O)c1=O
> 12		7.2					CCN(Cc1ccc(F)cc1)Nc1c(Nc2cccc(C(=O)N(C)C)c2O)c(=O)c1=O
5.2	40	0.13		> 50	> 2		CCN(Nc1c(Nc2cccc(C(=O)N(C)C)c2O)c(=O)c1=O)c1ccccn1
			5.49				CCNNc1c(Nc2cccc(C(=O)N(C)C)c2O)c(=O)c1=O
